Test results reported in ChEMBL document CHEMBL3259753, “Synthesis, structure-activity relationships and biological evaluation of dehydroandrographolide and andrographolide derivatives as novel anti-hepatitis B virus agents” (Bioorg Med Chem Lett, 2014).

Columns and labels:
[1] = test system: Hepatitis B virus; test: Antiviral activity against HBV infected in human HepG2.2.15 cells assessed as inhibition of hepatitis B e antigen secretion by ELISA; assay type: functional, organism-based; conditions: HepG2 2.2.15
[2] = test system: Hepatitis B virus; test: Antiviral activity against HBV infected in human HepG2.2.15 cells assessed as inhibition of hepatitis B surface antigen secretion by ELISA; assay type: functional, organism-based; conditions: HepG2 2.2.15
[3] = Selectivity index, ratio of CC50 for human HepG2.2.15 cells to IC50 for HBV infected in human HepG2.2.15 cells assessed as inhibition of hepatitis B surface antigen secretion; assay type: functional
[4] = Selectivity index, ratio of CC50 for human HepG2.2.15 cells to IC50 for HBV infected in human HepG2.2.15 cells assessed as inhibition of hepatitis B e antigen secretion; assay type: functional
[5] = Selectivity index, ratio of CC50 for human HepG2.2.15 cells to IC50 for HBV infected in human HepG2.2.15 cells assessed as inhibition of DNA replication; assay type: functional
[6] = test system: Hepatitis B virus; test: Antiviral activity against HBV infected in human HepG2.2.15 cells assessed as inhibition of DNA replication; assay type: functional, organism-based; conditions: HepG2 2.2.15
[7] = Cytotoxicity against human HepG2.2.15 cells by MTT assay; assay type: cell-based, HepG2 2.2.15
[8] = Octanol-water partition coefficient, log P of the compound at 30 degC by HPLC analysis; assay type: physicochemical
In short: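 Shake-flask method: solutes equilibrated between octanol and water. Compound concentration in the octanol phase determined by HPLC. LogP determined at 30 °C.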

Compound	IC50 [1] [µM]	IC50 [2] [µM]	Ratio CC50/IC50 [3]	Ratio CC50/IC50 [4]	Ratio CC50/IC50 [5]	IC50 [6] [µM]	CC50 [7] [µM]	logP [8]	logP ([8]; read-out: logP)
C=C1CC[C@@H]2[C@](C)(COC(=O)c3ccco3)[C@H](O)CC[C@@]2(C)[C@@H]1/C=C/C1=CCOC1=O	77.5	19.2	4.6	1.2	9.9	9.3	92	–	–
C=C1CC[C@@H]2[C@](C)(CO)[C@H](OC(C)=O)CC[C@@]2(C)[C@@H]1C/C=C1\C=COC1=O	241	318	2.7	3.6	19.6	44.4	872	–	–
C=C1CC[C@@H]2[C@](C)(CO)[C@H](O)CC[C@@]2(C)[C@@H]1/C=C/C1=CCOC1=O	–	–	–	–	8.7	22.6	197	1.44	–
C=C1CC[C@@H]2[C@](C)(COC(C)=O)[C@H](O)CC[C@@]2(C)[C@@H]1C/C=C1\C=COC1=O	289	280	1.2	1.1	7.6	44.1	334	–	–
C=C1CC[C@@H]2[C@](C)(COC(=O)/C=C/c3ccccc3)[C@H](O)CC[C@@]2(C)[C@@H]1/C=C/C1=CCOC1=O	28.9	18	10.2	6.3	15.5	14.6	183	–	–
C=C1CC[C@@H]2[C@](C)(COC(=O)/C=C/c3cc(OC)c(OC)c(OC)c3)[C@H](O)CC[C@@]2(C)[C@@H]1/C=C/C1=CCOC1=O	201	–	–	>8.5	>165.1	10.3	> 1710	–	1.78
C=C1CC[C@@H]2[C@](C)(COC(=O)c3cccs3)[C@H](O)CC[C@@]2(C)[C@@H]1/C=C/C1=CCOC1=O	29.2	162	3.4	19.1	25.2	22.1	557	–	–
C=C1CC[C@@H]2[C@](C)(COC(=O)c3cccs3)[C@H](O)CC[C@@]2(C)[C@@H]1C/C=C1\C=COC1=O	19.7	121	20.3	125	104.9	23.5	2470	–	–
C=C1CC[C@@H]2[C@](C)(COC(=O)c3cccs3)[C@H](OC(=O)c3cccs3)CC[C@@]2(C)[C@@H]1/C=C/C1=CCOC1=O	822	1450	>1	>1.8	>8.3	185	> 1540	–	–
C=C1CC[C@@H]2[C@](C)(CO)[C@H](O)CC[C@@]2(C)[C@@H]1C/C=C1/C(=O)OC[C@H]1O [ANDROGRAPHOLIDE]	–	–	–	–	3.7	54.1	198	–	0.52
C=C1CC[C@@H]2[C@](C)(COC(=O)c3cccnc3)[C@H](O)CC[C@@]2(C)[C@@H]1/C=C/C1=CCOC1=O	63.5	40	2.8	1.8	5.1	22.1	113	–	–
C=C1CC[C@@H]2[C@](C)(COC(C)=O)[C@H](OC(C)=O)CC[C@@]2(C)[C@@H]1C/C=C1\C=COC1=O	260	251	1.2	1.1	7.6	39.6	297	–	–
C=C1CC[C@@H]2[C@](C)(CO)[C@H](O)CC[C@@]2(C)[C@@H]1/C=C/C1=CC(CO)(CO)OC1=O	860	74	13	1.1	6.2	154	954	–	–
